Shown are actives, neighbours in structure and some others; about 4.5% of the full set was active somewhere.
OX1R antag-1: OX1R (human) antagonism | O43613 | AID 485270 | actives 1.8% (n = 330,000) | OX1R-expressing cells, FRET antagonist read-out | inhibition, % at 6.6 µM; in the data active means inhibition mostly above about 38%, no sharp cut-off; inactive means mostly below about 40%;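 further: 0% = agonist challenge alone and 100% = reference antagonist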
Target sequence (O43613 whole entry, looked up): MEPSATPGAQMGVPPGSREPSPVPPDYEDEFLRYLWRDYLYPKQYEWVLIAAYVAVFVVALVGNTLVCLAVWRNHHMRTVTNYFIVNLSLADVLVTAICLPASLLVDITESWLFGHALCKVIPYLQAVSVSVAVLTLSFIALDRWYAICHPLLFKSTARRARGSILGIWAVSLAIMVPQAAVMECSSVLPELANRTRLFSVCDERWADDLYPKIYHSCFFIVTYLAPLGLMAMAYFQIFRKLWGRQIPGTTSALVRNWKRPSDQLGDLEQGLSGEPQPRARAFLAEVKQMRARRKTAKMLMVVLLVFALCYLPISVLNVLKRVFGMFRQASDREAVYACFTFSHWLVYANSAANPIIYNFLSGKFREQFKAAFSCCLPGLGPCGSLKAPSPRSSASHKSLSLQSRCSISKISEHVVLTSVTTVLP
GPR7 antagonist: blocks human GPR7 receptor signaling; P48145; AID 1861; GPR7-expressing cells, fluorescence antagonist assay; inhibition, % at 4.4 µM; actives 1.1% (n = 290,000); in the data active means inhibition above about 16%, passing the limit was not always enough;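 further: cells stimulated with the agonist NPW; 0% = agonist with vehicle and 100% = vehicle without agonist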
OX1R antag-2: antagonists of human orexin 1 receptor. O43613. CHO/OX1R cells, Fluo-8 calcium fluorescence, orexin A. inhibition, % at 5 µM. actives 0.43% (n = 330,000);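 active means inhibition above its plate's threshold, mean inhibition of all tested compounds on the plate plus 3 SD, cut at about 37% in these data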;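 further: 0% = orexin A challenge wells and 100% = SB-334867-A antagonist wells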
TAAR1 antag: human TAAR1 antagonism; CHO RD-HGA16 TAAR1, Fluo-8 calcium fluorescence, antagonist; inhibition, % at 3 µM; actives 1.5% (n = 360,000);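 active means inhibition above a per-plate cutoff, the mean inhibition of test compounds on that plate plus 3 SD, cut at about 49% in these data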;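 further: 0% = DMSO plus EC80 beta-PEA response and 100% = DMSO alone without agonist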
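Test system – hTAAR1-expressing CHO RD-HGA16 cells, Gα16-coupled · Also added – β-PEA at EC80 concentration, post-compound challenge · Compound – 3 µM, single point · Incubation – dye loading 75 min at 37 °C, then 30 min room temperature · Measured by – Fluo-8 intracellular calcium dye fluorescence, real-time kinetic reads · Benchmarks – vehicle and agonist controls · Replicates – singlicate, one well per test compound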
TAAR1 ag: human TAAR1 agonism; activation, % at 3 µM; CHO RD-HGA16 TAAR1, Fluo-8 calcium fluorescence; vehicle wells 0%, saturating PEA agonist 100%; actives 0.99% (n = 360,000); Q96RJ0;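 active means activation above the mean activation of all test compounds in the run plus 3 SD, cut at about 38% in these data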
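test system = CHO RD-HGA16 cells carrying human TAAR1 plus Gα16 | schedule = 17-24 h seeding, 75 min 37 °C dye, 30 min RT | compound dosing = 3 µM single concentration | control set = DMSO and PEA EC100 | replicates = n 1 | signal = Fluo-8 fluorescence, 5 s baseline then 140 s kinetic read | measure = percent activation vs PEA EC100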
CHO parental Ca: counter-screen for OX1R antagonists: effect in parental CHO cells; actives 0.63% (n = 330,000); parental CHO-K1, ATP-induced calcium, Fluo-8 fluorescence; inhibition, % at 5.6 µM;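 active means inhibition above that plate's mean sample inhibition plus 3 SD, cut at about 26% in these data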;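 further: 0% = ATP-challenged DMSO wells and 100% = DMSO wells without ATP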
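Assay system – parental CHO cells · Reagent – ATP stimulus · Detection – intracellular calcium via Fluo-8 no-wash fluorescent dye · Evaluation – percent inhibition of ATP-evoked calcium rise, normalized to controls · Controls – ATP wells versus no-ATP DMSO wells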
OX1R Ca confirm: confirmation of human orexin 1 receptor antagonists | shares compounds with OX1R antag-2 | AID 492963 | actives 38% (n = 1,100) | CHO/OX1R cells, orexin A calcium Fluo-8 fluorescence | inhibition, % at 5 µM; in the data active means inhibition above about 29%;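 further: 0% = agonist challenge alone and 100% = reference antagonist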
CHO Ca triplic: signal in parental CHO cells, OX1R antagonist counter-screen. shares compounds with OX1R antag-2. parental CHO-K1, ATP-induced calcium, Fluo-8 fluorescence. inhibition, % at 5.6 µM. actives 9.3% (n = 1,100). AID 492965;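 active means inhibition above a per-plate limit, the mean inhibition of that plate's test compounds plus 3 SD, cut at about 25% in these data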;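 further: 0% = ATP challenge with DMSO and 100% = DMSO without ATP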
* = called active by the depositor; nt = not tested or not shown.

SMILES	OX1R antag-1	GPR7 antagonist	OX1R antag-2	TAAR1 antag	TAAR1 ag	CHO parental Ca	OX1R Ca confirm	CHO Ca triplic
O=C(CSc1ccc(S(=O)(=O)N2CCOCC2)cn1)Nc1ccc(F)c(F)c1	21	nt	35	14	15	-4	22	18
Fc1cccc2sc(Nc3nc4ccccc4s3)nc12	28	-6	36*	5	0	-2	51*	14
Cc1ccc(C)c(NS(=O)(=O)c2cc(C(=O)NCCSC3CCCCC3)ccc2C)c1	17	-15	51*	30	2	-9	-1	-15
O=C1COc2ccc(C(=O)COC(=O)CCCOc3ccccc3)cc2N1	nt	nt	nt	38	30	nt	nt	nt
COc1cccc(C(=O)/C=C/Nc2ccc(S(=O)(=O)Nc3cccc(C(C)=O)c3)cc2)c1	50	15	32	56*	11	16	25	14
Cc1ccc2ccccc2c1NC(=O)CNCc1ccccc1	nt	nt	nt	32	6	nt	nt	nt
COc1ccccc1N=c1scc(-c2ccc3c(c2)NC(=O)CO3)n1CC1CCCO1 (stereo unspecified)	29	-9	-21	43	11	-22	nt	nt
COc1ccc(NS(=O)(=O)c2ccc(SC)cc2)cc1	7	12	57*	-6	11	1	2	5
Cn1cc(CN2CCCC(C(=O)Nc3cccc(-c4cc5ccccc5[nH]4)c3)C2)cn1 (stereo unspecified)	17	15	-8	13	26	-6	nt	nt
CCOC(=O)CSc1nnc(-c2ccc(OC)cc2OC)o1	21	21	-5	-1	4	-6	nt	nt
CN1C[C@@H]2[C@@H]3C(=O)N(Cc4ccccc4)C(=O)[C@@H]3[C@](Cc3ccccc3)(C1=O)N2C(=O)c1ccc(Cl)cc1	nt	nt	nt	14	13	nt	nt	nt
CC1CN(C(=O)CCN2C(=O)c3ccccc3C2=O)CC(C)O1 (stereo unspecified)	10	4	-2	-11	2	-8	nt	nt
Cc1ccc(NC(=S)N(CCN2CCCCC2)Cc2ccco2)cc1Cl	2	-4	-34	-24	0	-8	nt	nt
Cc1oc(C(C)(C)C)cc1C(=O)NCc1ccc2c(c1)OCO2	1	-8	-9	-13	3	-13	nt	nt
COc1cc2c(cc1OC)CN(C(=O)Cn1ccccc1=O)CC2	8	0	51*	nt	nt	-3	1	-1
CCOc1ccc2c(c1)C(C)=CC(C)(C)N2S(=O)(=O)c1ccc(F)cc1	23	-18	-11	-7	-1	-12	nt	nt
CCN(CC(=O)Nc1cc(S(=O)(=O)N2CCOCC2)ccc1Cl)Cc1ccccc1	20	nt	55*	38	10	-20	14	4
Cc1cccc(-c2nnc(-c3cccc(NC(=O)Cc4cccs4)c3)o2)c1	37	-11	65*	74*	11	25	0	-12
CCOC(=O)N1CCN(C(=O)C[C@H]2C[C@@]3(C(=O)OC)C(=C[C@H](COCc4ccccc4)O[C@@H]3C)N(Cc3ccc4c(c3)OCO4)C2=O)CC1	nt	nt	nt	-10	-2	nt	nt	nt
CCOC(=O)c1sc(N)c(C#N)c1CSc1nc2ccc(C)cc2[nH]1	18	-5	-34	3	10	-42	nt	nt
CC(=O)c1c(C)[nH]c(C(=O)CSc2nc3ccccc3c(=O)n2CCCO)c1C	1	-7	28	39	8	-11	14	-3
COc1ccc(C(=O)NNC(=O)C(=O)Nc2cccc3ccccc23)cc1	2	-5	26	-2	2	7	-1	-5
CN(c1ccc(OCC(=O)NCCc2ccccc2)cc1)S(=O)(=O)c1ccc(Cl)cc1	23	nt	36	11	4	-8	26	-12
O=C(NC1CCCCC1)C(CCc1ccccc1)N1CCc2ccccc2C1 (stereo unspecified)	nt	nt	nt	-17	8	nt	nt	nt
C[C@H]1CNC(=O)c2c(C(=O)Nc3cccc(Cl)c3)ncn21	nt	nt	nt	-7	0	nt	nt	nt
SMILES	OX1R antag-1	GPR7 antagonist	OX1R antag-2	TAAR1 antag	TAAR1 ag	CHO parental Ca	OX1R Ca confirm	CHO Ca triplic
CN(c1ccccc1)S(=O)(=O)c1cccc(NC(=O)COc2ccccc2)c1	14	nt	37	53*	7	-7	19	-4
Nc1nc(O)c(N=Nc2ccc(S(N)(=O)=O)cc2)c(=O)[nH]1	nt	-1	nt	-6	0	nt	nt	nt
C=CCC[C@H](Cc1ccc(F)cc1)C(=O)OC[C@H](C)NC(=O)[C@@H](CC=C)CC(=O)N[C@H](CO)Cc1ccccc1	18	nt	12	15	15	-15	nt	nt
Cc1ccn2c(c1)nc(=S)n2C(=O)c1ccccc1	13	2	-7	-14	2	-11	nt	nt
N#Cc1cnn2c(=O)[nH]cnc12	nt	nt	nt	-11	6	nt	nt	nt
COc1ccc(-c2noc(CCC(=O)Nc3ccc4c(c3)OCCO4)n2)cc1	27	-5	16	7	18	13	nt	nt
COc1ccc2c(c1)[n+](=O)c(C(C)=O)c(C)n2[O-]	39	-7	4	-6	0	21	nt	nt
Cc1c(C(=O)N/N=C/c2ccc(O)cc2)sc(=S)n1C	60	-4	5	-7	-1	8	nt	nt
O=C(Nc1cc(Cl)ccc1-n1cncn1)c1cc(F)c(F)c(F)c1F	12	nt	-25	-14	3	-18	nt	nt
CC(Oc1ccc2c3c(c(=O)oc2c1)CCCC3)C(=O)NCc1ccccn1 (stereo unspecified)	20	-8	54*	1	0	-26	-11	-14
Cc1noc(C)c1C(=O)N1CCC1(C)C(=O)NS(=O)(=O)c1ccc(F)cc1F (stereo unspecified)	nt	nt	nt	5	0	nt	nt	nt
CS(=O)(=O)N1CCc2cc(C(=O)N3CCN(c4cccc(Cl)c4)CC3)ccc21	-1	8	2	-21	5	-16	nt	nt
Cc1ccc(-n2ncc3c2CCCC3NC(=O)c2csnn2)cc1C (stereo unspecified)	50	0	-23	-15	-2	-11	nt	nt
COC(=O)C1=C(C)N(Cc2ccccc2C(F)(F)F)C(=NCc2ccc(OC)cc2)NC1c1ccc(F)cc1 (stereo unspecified)	nt	nt	nt	-12	17	nt	nt	nt
Clc1cccc(Cl)c1COc1ccccc1CNn1cnnc1	22	-10	-8	-9	6	-1	nt	nt
COC(=O)[C@]1(Cc2ccccc2)NC=C(C(=O)c2ccccc2)[C@@H]1c1cccs1	nt	nt	nt	-11	0	nt	nt	nt
CCCn1c2c(c(=N)c3c1CCC3)CCC2	7	-7	-14	2	11	-4	nt	nt

Compound activity deposited in PubChem by The Scripps Research Institute Molecular Screening Center.
